Assay results taken from ChEMBL document CHEMBL4689842, “EUbOPEN Chemogenomics Library wave 1” (2021).
“And” between values parts separate entries of the source, which are not always exact repeats. Identical values can stand only once.

System: HEK-293T
Experiment: Multiplex assay against HEK293T;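 as to Population Tubulin-Different-Phenotype (%): share of the cells with healthy nuclei that show this phenotype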
Format: toxicity, cell-based
Settings: human
Summary of the method: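 Live cells were stained at seeding with Hoechst33342, BioTracker Green Microtubule Cytoskeleton Dye, MitoTracker Red and Annexin V Alexa Fluor 680, then imaged on a CQ1 microscope at 37°C and 5% CO2 after compound addition. CellPathfinder machine-learning gating split cells into Hoechst high-intensity objects or normal cells. Normal cells were split into healthy, pyknosed or fragmented nuclei, and pyknosed cells into mitotic or apoptotic. Tubulin, mitochondrial-mass and membrane-permeability phenotypes are per cents of healthy-nucleus cells.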

[1] = 12 h, 1 µM, compound concentration 1 uM, replicate 1
[2] = 12 h, 1 µM, compound concentration 1 uM, replicate 2
[3] = 12 h, 10 µM, compound concentration 10 uM, replicate 1
[4] = 12 h, 10 µM, compound concentration 10 uM, replicate 2
[5] = 24 h, 1 µM, compound concentration 1 uM, replicate 1
[6] = 24 h, 1 µM, compound concentration 1 uM, replicate 2
[7] = 24 h, 10 µM, compound concentration 10 uM, replicate 1
[8] = 24 h, 10 µM, compound concentration 10 uM, replicate 2

`O=C(Nc1cccnn1)N1CCC(=Cc2cccc(Oc3ccc(C(F)(F)F)cn3)c2)CC1` was tested, and the “Population Apoptotic (%)” value [1] was 22%, the “Population Fragmented Nuclei (%)” value [1] was 20% and the “Population Healthy Nuclei (%)” value [1] was 46%. For the same molecule, the “Population Hoechst High Intensity Objects (%)” value [1] was 16%, the “Population Membrane Permeable-Phenotype (%)” value [1] was 10% and the “Population Mitochondria Different-Phenotype (%)” value [1] was 17%. The “Population Mitotic Cells (%)” value [1] was 77%, the “Population Normal (%)” value [1] was 83% and the “Population Pyknosed Nuclei (%)” value [1] was 33%. For the same molecule, the “Population Tubulin-Different-Phenotype (%)” value [1] was 29%, the “Total Cell Count” value [1] was 578 and the “Population Apoptotic (%)” value [2] was 17%. The “Population Fragmented Nuclei (%)” value [2] was 5%, the “Population Healthy Nuclei (%)” value [2] was 83% and the “Population Hoechst High Intensity Objects (%)” value [2] was 9%. The “Population Membrane Permeable-Phenotype (%)” value [2] was 7%, the “Population Mitochondria Different-Phenotype (%)” value [2] was 30% and the “Population Mitotic Cells (%)” value [2] was 82%. The “Population Normal (%)” value [2] was 90%, the “Population Pyknosed Nuclei (%)” value [2] was 11% and the “Population Tubulin-Different-Phenotype (%)” value [2] was 62%. For the same molecule, the “Total Cell Count” value [2] was 1415, the “Population Apoptotic (%)” value [3] was 30% and the “Population Fragmented Nuclei (%)” value [3] was 13%. For the same molecule, the “Population Healthy Nuclei (%)” value [3] was 67%, the “Population Hoechst High Intensity Objects (%)” value [3] was 9% and the “Population Membrane Permeable-Phenotype (%)” value [3] was 3%. For the same molecule, the “Population Mitochondria Different-Phenotype (%)” value [3] was 4%, the “Population Mitotic Cells (%)” value [3] was 69% and the “Population Normal (%)” value [3] was 90%. The “Population Pyknosed Nuclei (%)” value [3] was 18%, the “Population Tubulin-Different-Phenotype (%)” value [3] was 5% and the “Total Cell Count” value [3] was 619. The “Population Apoptotic (%)” value [4] was 8%, the “Population Fragmented Nuclei (%)” value [4] was 7% and the “Population Healthy Nuclei (%)” value [4] was 88%. For the same molecule, the “Population Hoechst High Intensity Objects (%)” value [4] was 1%, the “Population Membrane Permeable-Phenotype (%)” value [4] was 1% and the “Population Mitochondria Different-Phenotype (%)” value [4] was 12%. For the same molecule, the “Population Mitotic Cells (%)” value [4] was 91%, the “Population Normal (%)” value [4] was 98% and the “Population Pyknosed Nuclei (%)” value [4] was 4%. The “Population Tubulin-Different-Phenotype (%)” value [4] was 6%, the “Total Cell Count” value [4] was 1821 and the “Population Apoptotic (%)” value [5] was 31%. For the same molecule, the “Population Fragmented Nuclei (%)” value [5] was 16%, the “Population Healthy Nuclei (%)” value [5] was 56% and the “Population Hoechst High Intensity Objects (%)” value [5] was 15%. The “Population Membrane Permeable-Phenotype (%)” value [5] was 12%, the “Population Mitochondria Different-Phenotype (%)” value [5] was 19% and the “Population Mitotic Cells (%)” value [5] was 68%. The “Population Normal (%)” value [5] was 84%, the “Population Pyknosed Nuclei (%)” value [5] was 27% and the “Population Tubulin-Different-Phenotype (%)” value [5] was 54%. For the same molecule, the “Total Cell Count” value [5] was 519, the “Population Apoptotic (%)” value [6] was 8% and the “Population Fragmented Nuclei (%)” value [6] was 6%. The “Population Healthy Nuclei (%)” value [6] was 83%, the “Population Hoechst High Intensity Objects (%)” value [6] was 10% and the “Population Membrane Permeable-Phenotype (%)” value [6] was 10%. The “Population Mitochondria Different-Phenotype (%)” value [6] was 30%, the “Population Mitotic Cells (%)” value [6] was 91% and the “Population Normal (%)” value [6] was 89%. For the same molecule, the “Population Pyknosed Nuclei (%)” value [6] was 10%, the “Population Tubulin-Different-Phenotype (%)” value [6] was 82% and the “Total Cell Count” value [6] was 1537. For the same molecule, the “Population Apoptotic (%)” value [7] was 17%, the “Population Fragmented Nuclei (%)” value [7] was 9% and the “Population Healthy Nuclei (%)” value [7] was 83%. The “Population Hoechst High Intensity Objects (%)” value [7] was 4%, the “Population Membrane Permeable-Phenotype (%)” value [7] was 8% and the “Population Mitochondria Different-Phenotype (%)” value [7] was 2%. For the same molecule, the “Population Mitotic Cells (%)” value [7] was 82%, the “Population Normal (%)” value [7] was 95% and the “Population Pyknosed Nuclei (%)” value [7] was 7%. For the same molecule, the “Population Tubulin-Different-Phenotype (%)” value [7] was 5%, the “Total Cell Count” value [7] was 783 and the “Population Apoptotic (%)” value [8] was 2%. The “Population Fragmented Nuclei (%)” value [8] was 22%, the “Population Healthy Nuclei (%)” value [8] was 74% and the “Population Hoechst High Intensity Objects (%)” value [8] was 3%. For the same molecule, the “Population Membrane Permeable-Phenotype (%)” value [8] was 3%, the “Population Mitotic Cells (%)” value [8] was 97% and the “Population Normal (%)” value [8] was 96%. For the same molecule, the “Population Pyknosed Nuclei (%)” value [8] was 2%, the “Population Tubulin-Different-Phenotype (%)” value [8] was 8% and the “Total Cell Count” value [8] was 3029.

With `CN([C@@H](Cc1ccc(OS(=O)(=O)c2cccc3cnccc23)cc1)C(=O)N1CCN(c2ccccc2)CC1)S(=O)(=O)c1cccc2cnccc12` the “Population Apoptotic (%)” value [1] was 32% and 22%, the “Population Fragmented Nuclei (%)” value [1] was 26% and 15% and the “Population Healthy Nuclei (%)” value [1] was 31% and 38%. The “Population Hoechst High Intensity Objects (%)” value [1] was 18% and 15%, the “Population Membrane Permeable-Phenotype (%)” value [1] was 34% and 31% and the “Population Mitochondria Different-Phenotype (%)” value [1] was 22%. For the same molecule, the “Population Mitotic Cells (%)” value [1] was 67% and 77%, the “Population Normal (%)” value [1] was 81% and 84% and the “Population Pyknosed Nuclei (%)” value [1] was 42% and 46%. For the same molecule, the “Population Tubulin-Different-Phenotype (%)” value [1] was 77% and 86%, the “Total Cell Count” value [1] was 417 and 601 and the “Population Apoptotic (%)” value [2] was 15% and 13%. For the same molecule, the “Population Fragmented Nuclei (%)” value [2] was 2% and 3%, the “Population Healthy Nuclei (%)” value [2] was 73% and the “Population Hoechst High Intensity Objects (%)” value [2] was 3% and 2%. The “Population Membrane Permeable-Phenotype (%)” value [2] was 28% and 27%, the “Population Mitochondria Different-Phenotype (%)” value [2] was 34% and 43% and the “Population Mitotic Cells (%)” value [2] was 84% and 86%. For the same molecule, the “Population Normal (%)” value [2] was 96% and 97%, the “Population Pyknosed Nuclei (%)” value [2] was 23% and 22% and the “Population Tubulin-Different-Phenotype (%)” value [2] was 97%. The “Total Cell Count” value [2] was 993 and 1067, the “Population Apoptotic (%)” value [5] was 39% and 33% and the “Population Fragmented Nuclei (%)” value [5] was 22% and 14%. The “Population Healthy Nuclei (%)” value [5] was 46% and 51%, the “Population Hoechst High Intensity Objects (%)” value [5] was 14% and 13% and the “Population Membrane Permeable-Phenotype (%)” value [5] was 20%. The “Population Mitochondria Different-Phenotype (%)” value [5] was 50% and 32%, the “Population Mitotic Cells (%)” value [5] was 60% and 66% and the “Population Normal (%)” value [5] was 85% and 86%. For the same molecule, the “Population Pyknosed Nuclei (%)” value [5] was 31% and 33%, the “Population Tubulin-Different-Phenotype (%)” value [5] was 88% and 94% and the “Total Cell Count” value [5] was 402 and 587. The “Population Apoptotic (%)” value [6] was 11%, the “Population Fragmented Nuclei (%)” value [6] was 9% and 3% and the “Population Healthy Nuclei (%)” value [6] was 75% and 68%. The “Population Hoechst High Intensity Objects (%)” value [6] was 2% and 5%, the “Population Membrane Permeable-Phenotype (%)” value [6] was 25% and 18% and the “Population Mitochondria Different-Phenotype (%)” value [6] was 40% and 37%. For the same molecule, the “Population Mitotic Cells (%)” value [6] was 88%, the “Population Normal (%)” value [6] was 97% and 94% and the “Population Pyknosed Nuclei (%)” value [6] was 15% and 28%. The “Population Tubulin-Different-Phenotype (%)” value [6] was 98% and 96% and the “Total Cell Count” value [6] was 1327 and 1023.
